For five compounds, IC50 and Activity results are on record in ChEMBL document CHEMBL1149897, “Acylated triterpenoid saponins from Schima noronhae and their cell growth inhibitory activity” (J Nat Prod, 2008).

Activity calls are given as the source filed them. The rule behind the calls is not given here.

Holding throughout (type): functional, cell-based
One test deals with HT-29. Kind of test: Cytotoxicity against human HT29 cells after 24 hrs by fluorometric microculture assay. The conditions noted are these: HT-29, 24 h.
Another test deals with HCT-116. The test can be described thus: Cytotoxicity against human HCT116 cells after 24 hrs by fluorometric microculture assay. The conditions noted are these: HCT-116, 24 h.
For another test, the system named is HeLa. Kind of test: Cytotoxicity against human HeLa cells after 24 hrs by fluorometric microculture assay. Summed up: (§1)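 DLD1 grown in RPMI 1640 with 10% FBS; HeLa in IMDM with 5% FBS; both at 37 °C, 5% CO2. Cells (6 × 10^3 per well) exposed to a range of compound concentrations for 24 h at 37 °C. Medium then removed and viability read by FMCA on a fluorescence plate reader as percent of control-well fluorescence. IC50 derived; triplicate experiments.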

The test system of another test is DLD-1. The test can be described thus: Cytotoxicity against human DLD1 cells after 24 hrs by fluorometric microculture assay. Summed up: as §1

Regarding `C/C=C(/C)C(=O)O[C@H]1[C@H](O)C(C)(C)C[C@H]2C3=CC[C@@H]4[C@@]5(C)CC[C@H](O[C@@H]6O[C@H](C(=O)O)[C@@H](O)[C@H](O)[C@H]6O[C@@H]6O[C@@H](C)[C@H](O)[C@@H](O)[C@H]6O)C(C)(C)[C@@H]5CC[C@@]4(C)[C@]3(C)[C@@H](O)[C@@H](O)[C@]21CO`, the half-maximal inhibitory concentration (IC50) in the test on HT-29 and with HCT-116 was greater than 40 µg/mL in each case.

For `C/C=C(/C)C(=O)O[C@H]1CC(C)(C)C[C@H]2C3=CC[C@@H]4[C@@]5(C)CC[C@H](O[C@@H]6O[C@H](C(=O)O)[C@@H](O)[C@H](O[C@@H]7O[C@H](CO)[C@H](O[C@@H]8O[C@@H](C)[C@H](O)[C@@H](O)[C@H]8O)[C@H](O)[C@H]7O)[C@H]6O[C@@H]6O[C@H](CO)[C@@H](O)[C@H](O)[C@H]6O)C(C)(C)[C@@H]5CC[C@@]4(C)[C@]3(C)CC[C@@]12CO`, in the test with HeLa, the IC50 stood at 3.8 µM. Further, the outcome in the test on DLD-1 was Active.

Turning to `C/C=C(/C)C(=O)O[C@H]1[C@H](O)C(C)(C)C[C@H]2C3=CC[C@@H]4[C@@]5(C)CC[C@H](O[C@@H]6O[C@H](C(=O)O)[C@@H](O)[C@H](O)[C@H]6O[C@@H]6O[C@@H](C)[C@H](O)[C@@H](O)[C@H]6O)C(C)(C)[C@@H]5CC[C@@]4(C)[C@]3(C)[C@@H](O)[C@@H](O)[C@]21COC(C)=O`, the IC50 in the test on HT-29 and in the test on HCT-116 was greater than 40 µg/mL each time.

`C/C=C(/C)C(=O)O[C@H]1CC(C)(C)C[C@H]2C3=CC[C@@H]4[C@@]5(C)CC[C@H](O[C@@H]6O[C@H](C(=O)O)[C@@H](O)[C@H](O[C@@H]7O[C@H](CO)[C@H](O[C@@H]8O[C@@H](C)[C@H](O)[C@@H](O)[C@H]8O)[C@H](O)[C@H]7O)[C@H]6O[C@@H]6O[C@H](CO)[C@@H](O)[C@H](O)[C@H]6O)C(C)(C)[C@@H]5CC[C@@]4(C)[C@]3(C)[C@@H](O)[C@@H](O)[C@@]12CO` displayed an IC50 with HeLa of 5.5 µM. For the same compound, the result in the test on DLD-1 was Active.

Take `C/C=C(/C)C(=O)O[C@H]1[C@H](OC(C)=O)C(C)(C)C[C@H]2C3=CC[C@@H]4[C@@]5(C)CC[C@H](O[C@@H]6O[C@H](C(=O)O)[C@@H](O)[C@H](O)[C@H]6O[C@@H]6O[C@@H](C)[C@H](O)[C@@H](O)[C@H]6O)C(C)(C)[C@@H]5CC[C@@]4(C)[C@]3(C)[C@@H](O)[C@@H](O)[C@]21CO`: the IC50 in the test on HT-29 and in the test on HCT-116 was greater than 40 µg/mL each time.

Usually IC50 stands for the point on the concentration scale where inhibition reaches its midpoint. A low value points to greater potency in that assay.
